Measurements reported in ChEMBL document CHEMBL1126734, “Synthesis of phosphocholine and quaternary amine ether lipids and evaluation of in vitro antineoplastic activity” (1993).

Columns and labels:
HL-60 [1] = assay: Standard thymidine incorporation assay (TdR) was carried out for 48 hr and involved a 24-h pulse of [3H]- thymidine (n=1) and ID50 value was evaluated; format: functional; conditions: Homo sapiens, read-out: ID50 (the source's name)
Summary of the method: (§1)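 HL-60 human promyelocytic leukemia cells in RPMI 1640 with 10% heat-inactivated FBS, 37 °C, 5% CO2. Log-phase cells seeded at 5 × 10^4/well with inhibitor dilutions from ethanol stocks (1 or 10 mg/mL). At 24 h, pulsed with 1.0 μCi [methyl-3H]thymidine (6.7 Ci/mmol) for a further 24 h. Harvested onto glass fiber filters and counted by liquid scintillation as % of control. Quadruplicate determinations. Values in μM.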

HL-60 [2] = assay: Trypan blue exclusion assay (TB) was carried out for 48 hr and the in vitro ID50 value was evaluated in the HL-60 leukemic cell system (n=1); format: functional, Homo sapiens; conditions: Homo sapiens, HL-60, 48 h; read-out: ID50 (the source's name)
Summary of the method: (§2)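 HL-60 human promyelocytic leukemia cells were grown in suspension in RPMI 1640 with 10% heat-inactivated FBS, penicillin/streptomycin, 2 mM L-glutamine and 0.22% NaHCO3 at 37 °C under 5% CO2. Cells at 5 × 10^5/mL were exposed to various inhibitor concentrations diluted from ethanol stocks into medium for 48 h. Trypan blue in PBS was then added and viable cells were counted by hemocytometer. Triplicate determinations; values in μM.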

HL-60 [3] = assay: Standard thymidine incorporation assay (TdR) was carried out for 48 hr and involved a 24-h pulse of [3H]- thymidine (n=2) and ID50 value was evaluated; format: functional; conditions: Homo sapiens, read-out: ID50 (the source's name); summary of the method: as §1
HL-60 [4] = assay: Trypan blue exclusion assay (TB) was carried out for 48 h and the in vitro ID50 value was evaluated in the HL-60 leukemic cell system (n=3); format: functional; conditions: Homo sapiens, HL-60, 48 h; read-out: ID50 (the source's name); summary of the method: as §2
HL-60 [5] = assay: Standard thymidine incorporation assay (TdR) was carried out for 48 hr and involved a 24-h pulse of [3H]- thymidine (n=3) and ID50 value was evaluated; format: functional; conditions: Homo sapiens, read-out: ID50 (the source's name); summary of the method: as §1
HL-60 [6] = assay: Standard thymidine incorporation assay (TdR) was carried out for 48 hr with an 8 hr pulse of [3H]- thymidine (TdR8) (n=4) and ID50 value was evaluated; format: functional; conditions: Homo sapiens, read-out: ID50 (the source's name)
Summary of the method: (§3)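 HL-60 leukemia suspension cultures grown in RPMI 1640/10% FBS at 37 °C, 5% CO2. Cells seeded at 5 × 10^4/well with inhibitors diluted from ethanol stocks. 48-h exposure, with 1.0 μCi [methyl-3H]thymidine (6.7 Ci/mmol) added for the last 8 h. Filter-harvested cells counted by liquid scintillation, uptake expressed as percent of control. Quadruplicate determinations. Results in μM.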

HL-60 [7] = assay: Trypan blue exclusion assay (TB) was carried out for 48 hr and the in vitro ID50 value was evaluated in the HL-60 leukemic cell system (n=2); format: functional; conditions: Homo sapiens, HL-60, 48 h; read-out: ID50 (the source's name); summary of the method: as §2
HL-60 [8] = assay: Standard thymidine incorporation assay (TdR) was carried out for 48 hr with an 8 hr pulse of [3H]- thymidine (TdR8) (n=5) and ID50 value was evaluated; format: functional; conditions: Homo sapiens, read-out: ID50 (the source's name); summary of the method: as §3
HL-60 [9] = assay: Trypan blue exclusion assay (TB) was carried out for 48 hr and the in vitro ID50 value was evaluated in the HL-60 leukemic cell system (n=4); format: functional; conditions: Homo sapiens, HL-60, 48 h; read-out: ID50 (the source's name); summary of the method: as §2
HL-60 [10] = assay: Standard thymidine incorporation assay (TdR) was carried out for 48 hr and involved a 24-h pulse of [3H]- thymidine (n=5) and ID50 value was evaluated; format: functional; conditions: Homo sapiens, read-out: ID50 (the source's name); summary of the method: as §1
HL-60 [11] = assay: Standard thymidine incorporation assay (TdR) was carried out for 48 hr with an 8 hr pulse of [3H]- thymidine (TdR8) (n=3) and ID50 value was evaluated; format: functional; conditions: Homo sapiens, read-out: ID50 (the source's name); summary of the method: as §3
HL-60 [12] = assay: Standard thymidine incorporation assay (TdR) was carried out for 48 hr with an 8 hr pulse of [3H]- thymidine (TdR8) (n=7) and ID50 value was evaluated; format: functional; conditions: Homo sapiens, read-out: ID50 (the source's name); summary of the method: as §3
HL-60 [13] = assay: Standard thymidine incorporation assay (TdR) was carried out for 48 h and involved a 24-h pulse of [3H]- thymidine (n=6) and ID50 value was evaluated; format: functional; conditions: Homo sapiens, read-out: ID50 (the source's name); summary of the method: as §1
HL-60 [14] = assay: Trypan blue exclusion assay (TB) was carried out for 48 hr and the in vitro ID50 value was evaluated in the HL-60 leukemic cell system (n=9); format: functional; conditions: Homo sapiens, HL-60, 48 h; read-out: ID50 (the source's name); summary of the method: as §2
HL-60 [15] = assay: Standard thymidine incorporation assay (TdR) was carried out for 48 hr with an 8 hr pulse of [3H]- thymidine (TdR8) (n=6) and ID50 value was evaluated; format: functional; conditions: Homo sapiens, read-out: ID50 (the source's name); summary of the method: as §3

CCCCCCCCCCCCCCCCSCC(COC)C[N+](C)(C)CCCO (stereo unspecified)
IC50 (HL-60 [1]): 3.46 µM

CCCCCCCCCCCCCCCCSCC(C[n+]1ccsc1)OC (stereo unspecified)
IC50 (HL-60 [2]): 8.75 µM
IC50 (HL-60 [3]): 7.17 µM

CCCCCCCCCCCCCCCCSCC(COP(=O)([O-])OCC[N+](C)(C)C)OCCC (stereo unspecified)
IC50 (HL-60 [4]): 2.73 µM
IC50 (HL-60 [3]): 2.19 µM

CCCCCCCCCCCCCCCCOCC(COP(=O)([O-])OCC[n+]1ccccc1)OCC (stereo unspecified)
IC50 (HL-60 [2]): 2.64 µM
IC50 (HL-60 [5]): 2.56 µM

CCCCCCCCCCCCCCCCOCC(COP(=O)(O)OCCNC(C)C)OCC (stereo unspecified)
IC50 (HL-60 [2]): 4.7 µM

CCCCCCCCCCCCCCCCCC(=O)NCCOP(=O)([O-])OCC[N+](C)(C)C
IC50 (HL-60 [6]): 5.73 µM
IC50 (HL-60 [3]): 7.02 µM
IC50 (HL-60 [7]): 4.56 µM

CCCCCCC(=O)CCCCCCCCCOCC(COP(=O)([O-])OCC[N+](C)(C)C)OCC (stereo unspecified)
IC50 (HL-60 [3]): 21.9 µM
IC50 (HL-60 [7]): 13 µM

CCCCCCCCCCCCCCCCOCC(C[S+](C)CCO)OC (stereo unspecified)
IC50 (HL-60 [4]): 2.49 µM
IC50 (HL-60 [8]): 2.03 µM
IC50 (HL-60 [5]): 2.01 µM

CCCCCCCCCCCCCCCCSCCOP(=O)([O-])OCC[N+](C)(C)C
IC50 (HL-60 [2]): 4.15 µM
IC50 (HL-60 [1]): 5.16 µM

CCCCCCCCCCCCCCCCOCC(C[n+]1cccc(CO)c1)OC (stereo unspecified)
IC50 (HL-60 [9]): 1.07 µM
IC50 (HL-60 [6]): 0.85 µM
IC50 (HL-60 [3]): 1.68 µM

CCCCCCCCCCCCCCCCSCC(C[N+](C)(C)CCO)OC (stereo unspecified)
IC50 (HL-60 [9]): 3.86 µM
IC50 (HL-60 [10]): 4.34 µM
IC50 (HL-60 [11]): 3.37 µM

CCCCCCCCCCCCCCCCOCC(COP(=O)([O-])OCC[N+](C)(C)C)(OC)OC
IC50 (HL-60 [2]): 3.38 µM

CCCCCCCCCCCCCCCCCC(=O)N(C)CC(COP(=O)([O-])OCC[N+](C)(C)C)OC (stereo unspecified)
IC50 (HL-60 [4]): 3.97 µM
IC50 (HL-60 [6]): 3.44 µM
IC50 (HL-60 [3]): 4.02 µM

CCCCCCCCCCCCCCCCSCC(COP(=O)(O)OCC[N+](CC)(CC)CC)OCC (stereo unspecified)
IC50 (HL-60 [2]): 3.31 µM

CCCCCCCCCCCCCCCCCCSCC(C[N+](C)(C)CCCO)OC (stereo unspecified)
IC50 (HL-60 [12]): 2.46 µM
IC50 (HL-60 [13]): 3.51 µM
IC50 (HL-60 [14]): 2.93 µM

CCCCCCCCCCCCCCC(CSCC(COP(=O)([O-])OCC[N+](C)(C)C)OCC)OC (stereo unspecified)
IC50 (HL-60 [4]): 3.39 µM
IC50 (HL-60 [3]): 2.47 µM

CCCCCCCCCCCCCCCCSCC(C[N+](C)(C)CC(O)CO)OC (stereo unspecified)
IC50 (HL-60 [4]): 3.62 µM
IC50 (HL-60 [10]): 3.05 µM
IC50 (HL-60 [15]): 1.9 µM

CCCCCCCCCCCCCCCCSCC[n+]1ccccc1
IC50 (HL-60 [1]): 2.28 µM

CCCCCCCCCCCCCCCCCC(=O)NCC(COP(=O)([O-])OCC[N+](C)(C)C)OCC (stereo unspecified)
IC50 (HL-60 [9]): 1.64 µM
IC50 (HL-60 [10]): 3.3 µM

CCCCCCCCCCCCCCCCCCOCC(COP(=O)([O-])OCC[N+](C)(C)Cc1ccccc1)OCC (stereo unspecified)
IC50 (HL-60 [2]): 3.65 µM
